Columns and labels:
[1] = 100% FBS supplemented with 50 mM HEPES, pH 7.4; conditions: fetal bovine, 37 °C, up to 24 h
[2] = Optical/chemical stability of fluorophores in 100% warm serum; assay type: in vitro ADME, bovine; conditions: 24 h
Summary of the method: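 Test fluorophores (10 mM DMSO stock, 100 μM working solution) were diluted into 100% FBS buffered with 50 mM HEPES, pH 7.4, and held at 37 °C. Optical stability was followed over time to 24 h by absorbance and fluorescence spectra, under 770 nm laser excitation at 10 mW.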

[3] = In vivo biodistribution and clearance in rodents after intravenous injection; set-up: species or system CD-1 mice and SD rats; conditions: rodent, 4 h post-injection
Summary of the method: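 Male CD-1 mice (≈25 g) and male Sprague-Dawley rats (≈250 g) were anaesthetised with ketamine 100 mg/kg plus xylazine 10 mg/kg i.p. They received test compound i.v. (mice 25 nmol, rats 100 nmol) and were imaged 4 h later on the FLARE NIR system (760 nm excitation, 11.0 mW/cm2; 810 ± 20 nm emission). Organ signal-to-background was calculated against surrounding muscle, with ≥3 animals per time point, mean ± s.d.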

[4] = Stability; assay type: in vitro ADME, bovine; conditions: fluorophore conjugated with a small molecule ligand, 24 h

Row | fragment found [1] | not cleaved [1] | serum stability [2] [%] | renal excretion [3] [%] | Molecule | stable form maintained in warm serum [4] [%]
1 | hydrolyzed form of cRGD-ZW800-1A, 24 h | >98%, 24 h | – | – | Cyclo(Arg-Gly-Asp-D-Tyr-Lys) | –
2 | – | – | > 99 | > 80 | CC1(C)C(/C=C/C2=C(c3ccc(CCC(=O)O)cc3)C(=C/C=C3/N(CCC[N+](C)(C)C)c4ccc(S(=O)(=O)O)cc4C3(C)C)/CCC2)=[N+](CCC[N+](C)(C)C)c2ccc(S(=O)(=O)O)cc21 [ZW800-1C] | > 98
